This is an account of results in ChEMBL document CHEMBL2417545, “6-methoxy-7-benzofuranoxy and 6-methoxy-7-indolyloxy analogues of 2-[2-(2,6-Dimethoxyphenoxy)ethyl]aminomethyl-1,4-benzodioxane (WB4101):1 discovery of a potent and selective α1D-adrenoceptor antagonist” (J Med Chem, 2013).

In general, pA2 refers to a measure of antagonist potency on a negative log scale.

What all share (type): tissue-based
The target of assay [1] is T1, Adrenergic receptor alpha-2 (Rattus norvegicus, UniProt P22086+P19328+P22909).
T1 sequence (P22086 whole entry): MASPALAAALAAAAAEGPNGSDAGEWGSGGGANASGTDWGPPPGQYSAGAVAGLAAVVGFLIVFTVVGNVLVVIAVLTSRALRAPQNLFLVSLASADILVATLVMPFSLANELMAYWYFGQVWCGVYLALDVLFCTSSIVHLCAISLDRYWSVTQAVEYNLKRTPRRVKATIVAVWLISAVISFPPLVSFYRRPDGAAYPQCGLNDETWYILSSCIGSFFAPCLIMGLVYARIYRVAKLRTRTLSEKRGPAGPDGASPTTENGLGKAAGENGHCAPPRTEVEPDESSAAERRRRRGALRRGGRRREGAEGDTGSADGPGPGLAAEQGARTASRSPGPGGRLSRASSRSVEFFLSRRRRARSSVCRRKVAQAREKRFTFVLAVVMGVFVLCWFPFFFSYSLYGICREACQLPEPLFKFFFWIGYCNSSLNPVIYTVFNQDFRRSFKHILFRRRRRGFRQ
T1 sequence (P19328 whole entry): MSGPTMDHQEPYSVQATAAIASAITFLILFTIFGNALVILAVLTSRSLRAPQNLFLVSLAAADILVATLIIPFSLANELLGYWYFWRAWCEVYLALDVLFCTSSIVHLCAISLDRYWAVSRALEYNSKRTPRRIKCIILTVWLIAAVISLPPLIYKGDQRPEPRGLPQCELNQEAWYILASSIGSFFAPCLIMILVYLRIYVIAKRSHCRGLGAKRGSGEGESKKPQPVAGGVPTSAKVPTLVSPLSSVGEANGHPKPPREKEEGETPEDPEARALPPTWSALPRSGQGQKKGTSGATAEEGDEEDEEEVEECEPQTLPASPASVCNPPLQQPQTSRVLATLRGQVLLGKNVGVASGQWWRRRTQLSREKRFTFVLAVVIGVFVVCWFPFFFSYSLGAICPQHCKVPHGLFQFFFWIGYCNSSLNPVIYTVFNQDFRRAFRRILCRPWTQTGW
T1 sequence (P22909 whole entry): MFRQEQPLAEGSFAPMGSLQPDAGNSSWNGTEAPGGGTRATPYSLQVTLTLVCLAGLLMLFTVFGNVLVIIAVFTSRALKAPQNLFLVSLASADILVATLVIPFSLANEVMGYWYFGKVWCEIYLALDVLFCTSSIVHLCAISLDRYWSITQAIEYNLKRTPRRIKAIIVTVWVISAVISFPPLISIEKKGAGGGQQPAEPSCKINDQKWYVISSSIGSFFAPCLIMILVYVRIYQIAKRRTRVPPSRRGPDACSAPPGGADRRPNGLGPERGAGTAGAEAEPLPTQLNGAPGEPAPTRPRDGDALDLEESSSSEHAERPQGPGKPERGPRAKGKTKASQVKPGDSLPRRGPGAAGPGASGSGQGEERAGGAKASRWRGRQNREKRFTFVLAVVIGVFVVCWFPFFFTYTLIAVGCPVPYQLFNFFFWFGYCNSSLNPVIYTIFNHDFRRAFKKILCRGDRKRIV
Kind of assay: Antagonist activity at alpha-2 adrenoreceptor in Sprague-Dawley rat prostatic vas deferens assessed as reversal of clonidine-inhibited twitch responses of field-stimulated prostatic portion of vas deferens after 30 mins by Schild plot analysis. The essentials: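 Prostatic vas deferens in bath with propranolol 1 μM and desipramine 0.01 μM throughout. A cumulative clonidine control curve was run, then a second curve after 30 min antagonist equilibration. pA₂ from Schild plot of log(DR−1) vs log[antagonist], at least three antagonist concentrations, 3−5 repeats each.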

Assay [2] is filed under the species Rattus norvegicus. Description: Selectivity ratio of Ki for alpha-1D adrenoreceptor in Sprague-Dawley rat thoracic aorta to Ki for alpha-1B adrenoreceptor in Sprague-Dawley rat spleen.
For assay [3], the species on record is Rattus norvegicus. Description: Selectivity ratio of Ki for alpha-1D adrenoreceptor in Sprague-Dawley rat thoracic aorta to Ki for alpha-1A adrenoreceptor in Sprague-Dawley rat prostatic vas deferens.
Assay [4] is filed under the species Rattus norvegicus. Description: Selectivity ratio of Ki for alpha-1D adrenoreceptor in Sprague-Dawley rat thoracic aorta to Ki for alpha-1A adrenoreceptor in Sprague-Dawley rat prostate.

Molecules are shown by their SMILES.

For the molecule `COc1ccc2c(c1OCCNC[C@H]1COc3ccccc3O1)NCC2.Cl.Cl`, in assay [1], the pA2 is 6.05.
Regarding `COc1ccc2ccoc2c1OCCNC[C@H]1COc2ccccc2O1.Cl`, the figures for the Ratio Ki in assay [2] and in assay [3] were 2 and 6, respectively. Moreover, the pA2 in assay [1] is recorded as 6.55.
As to `COc1ccc2cc[nH]c2c1OCCNC[C@H]1COc2ccccc2O1`, the pA2 in assay [1] turned out to be 6.09.
Consider `COc1ccc2c(c1OCCNC[C@H]1COc3ccccc3O1)OCC2.Cl`, for which the Ratio Ki amounted to 12 in assay [2], 50 in assay [4] and 129 in assay [3]. In assay [1], the pA2 was 6.63.
